We go through eleven molecules from ChEMBL document CHEMBL3763042, “Synthesis, biological evaluation and molecular modeling of a novel series of 7-azaindole based tri-heterocyclic compounds as potent CDK2/Cyclin E inhibitors” (Eur J Med Chem, 2016).

Experiment [1] concerns MCF7. Briefly: Cytotoxicity against human MCF7 cells assessed as cell viability after 72 hrs by fluorescence microplate reader method. It is filed as functional, cell-based. To be noted: MCF7, 72 h. In a few lines: (§1)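 Cells were exposed to three-fold compound dilutions in triplicate for 72 h. Viability was read after adding Calcein AM, as live-cell fluorescence at 485/538 nm (excitation/emission).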

Experiment [2] deals with MCF7. Briefly: Cytotoxicity against human MCF7 cells assessed as cell viability at 50 uM after 72 hrs by fluorescence microplate reader method. It is filed as functional. Conditions: MCF7, 72 h, read-out: Activity.
Experiment [3] concerns K562. Briefly: Cytotoxicity against human K562 cells assessed as cell viability at 50 uM after 72 hrs by fluorescence microplate reader method. It is filed as functional. Conditions: K562, 72 h, read-out: Activity.
Experiment [4] concerns the target Cyclin-dependent kinase 2/cyclin E1 (Homo sapiens, UniProt P24941). Briefly: Inhibition of CDK2/Cyclin E (unknown origin) expressed in baculoviral infected insect Sf9 cells using histone H1 as substrate in presence of [gamma-33P]ATP.
The nature of experiment [5]: Cytotoxicity against human G361 cells assessed as cell viability after 72 hrs by fluorescence microplate reader method. Format: functional, cell-based. Conditions: G-361, 72 h. In a few lines:
as §1

Another experiment relates to G-361. Briefly: Induction of apoptosis in human G361 cells assessed as activation of caspases-3/7 at 50 uM using Ac-DEVD-AMC as substrate after 6 hrs by fluorescence microplate reader method relative to control. Format: functional. Put shortly:
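G361 cells were seeded at 20,000 cells/well overnight, then treated with compound for 24 h. A 3x caspase-3/7 buffer (HEPES pH 7.4, NaCl, KCl, MgCl2, EGTA, Nonidet P40, CHAPS, sucrose, DTT, PMSF) containing Ac-DEVD-AMC substrate was added, and plates were incubated at 37 °C. Fluorescence at 346/442 nm was read after 6 h and expressed relative to untreated control.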

In experiment [6] the test system is K562. Briefly: Cytotoxicity against human K562 cells assessed as cell viability after 72 hrs by fluorescence microplate reader method. Format: functional, cell-based. To be noted: K562, 72 h. Put shortly: as §1
The nature of experiment [7]: Cytotoxicity against human G361 cells assessed as cell viability at 50 uM after 72 hrs by fluorescence microplate reader method. It is filed as functional. To be noted: G-361, 72 h, read-out: Activity.

For the molecule `c1cnc2[nH]c(Cn3cc(-c4cc5cccnc5[nH]4)nn3)cc2c1`, the IC50 in the experiment on MCF7 [1] was > 25 µM; in experiment [4] (read-out: IC50) it was 1.9 µM; in experiment [4] (read-out: pIC50 (converted)) it was 2 µM; in experiment [5], > 50 µM; in the experiment on K562 [6], > 25 µM. Also, the values for the viability at 50 µM (in the experiment on MCF7 [2]; with K562 [3]; in experiment [7]) were 74.8%, 97.6% and 90.6%, respectively. The “fold change (FC)” value with G-361 worked out at 1.9.

For the molecule `c1cnc2[nH]c(Cn3cc(-c4c[nH]c5ncccc45)nn3)cc2c1`, the IC50 with MCF7 [1] was 47.4 µM; in experiment [4] (read-out: IC50) it was 18.4 µM; in experiment [4] (read-out: pIC50 (converted)), 20 µM; in experiment [5], > 50 µM; with K562 [6], > 50 µM. Also, the viability at 50 µM came to 84.5% with MCF7 [2], 81.9% with K562 [3] and 88.6% in experiment [7]. Moreover, in the experiment on G-361, the “fold change (FC)” value worked out at 2.1.

In the case of `O=S(=O)(c1ccccc1)n1c(-c2cn(CCCc3c[nH]c4ncccc34)nn2)cc2cccnc21`, the IC50 in the experiment with MCF7 [1] is > 25 µM; in experiment [4] (read-out: IC50), 18 µM; in experiment [4] (read-out: pIC50 (converted)), 20 µM; in experiment [5], > 50 µM; with K562 [6], > 25 µM. The viability at 50 µM was determined as 84.1% with MCF7 [2], 89.2% in the experiment with K562 [3] and 86.8% in experiment [7]. Besides, the “fold change (FC)” value in the experiment with G-361 is recorded as 1.8.

For `O=C(CCn1nncc1-c1c[nH]c2ncccc12)c1c[nH]c2ncccc12`, the IC50 with MCF7 [1] is > 25 µM; in experiment [4] (read-out: IC50) it was 13.4 µM; in experiment [4] (read-out: pIC50 (converted)), 12.6 µM; in experiment [5], > 50 µM; in the experiment on K562 [6], > 25 µM. Also, the viability at 50 µM in the experiment on MCF7 [2] was 77.5%; with K562 [3] it was 73.8%; in experiment [7], 78.7%. Further, the “fold change (FC)” value in the experiment with G-361 was 3.3.

Consider `c1cnc2[nH]c(-c3cn(CCc4c[nH]c5ncccc45)nn3)cc2c1`, for which the IC50 in the experiment with MCF7 [1] is 58.5 µM; in experiment [4] (read-out: IC50), 30 µM; in experiment [4] (read-out: pIC50 (converted)), 31.6 µM; in experiment [5], > 50 µM; with K562 [6], > 50 µM. Besides, the viability at 50 µM came to 63.2% in the experiment with MCF7 [2], 67.2% in the experiment on K562 [3] and 59.1% in experiment [7]. For the same molecule, the “fold change (FC)” value in the experiment with G-361 was 4.5.

`O=C(CCn1cc(-c2c[nH]c3ncccc23)nn1)c1c[nH]c2ncccc12`: the IC50 is 64.7 µM with MCF7 [1]; 17.8 µM in experiment [4] (read-out: IC50); 20 µM in experiment [4] (read-out: pIC50 (converted)); > 50 µM in experiment [5]; 44.3 µM in the experiment with K562 [6]. Further, the values for the viability at 50 µM (in the experiment on MCF7 [2]; in the experiment with K562 [3]; in experiment [7]) were 63.5%, 65% and 61.3%, respectively. Further, the “fold change (FC)” value in the experiment with G-361 is listed as 4.5.

On to `O=C(CCn1nncc1-c1cc2cccnc2[nH]1)c1c[nH]c2ncccc12`, for which the IC50 with MCF7 [1] is > 25 µM; in experiment [4] (read-out: IC50), 36.1 µM; in experiment [4] (read-out: pIC50 (converted)), 31.6 µM; in experiment [5], > 50 µM; in the experiment on K562 [6], > 25 µM. Besides, the viability at 50 µM in experiment [7] amounted to 62.7%.

For `O=S(=O)(c1ccccc1)n1cc(Cn2cc(-c3c[nH]c4ncccc34)nn2)c2cccnc21`, the IC50 is > 25 µM in the experiment on MCF7 [1]; 25.8 µM in experiment [4] (read-out: IC50); 25.1 µM in experiment [4] (read-out: pIC50 (converted)); > 50 µM in experiment [5]; > 25 µM in the experiment with K562 [6]. For the same molecule, the viability at 50 µM with MCF7 [2] was 78.7%; in the experiment on K562 [3] it was 73.3%; in experiment [7], 86.1%. Also, the “fold change (FC)” value with G-361 turned out to be 7.5.

Turning to `O=S(=O)(c1ccccc1)n1c(-c2cn(CCc3c[nH]c4ncccc34)nn2)cc2cccnc21`, the IC50 in the experiment on MCF7 [1] is > 25 µM; in experiment [4] (read-out: IC50), > 25 µM; in experiment [4] (read-out: pIC50 (converted)) it was 25.1 µM; in experiment [5], > 50 µM; in the experiment with K562 [6] it was > 25 µM. The viability at 50 µM in the experiment on MCF7 [2] was determined as 76.2%; in the experiment with K562 [3], 82.7%; in experiment [7], 71.1%. For the same molecule, the “fold change (FC)” value in the experiment on G-361 came to 2.1.

As for `O=C(Cn1nncc1-c1c[nH]c2ncccc12)c1c[nH]c2ncccc12`, the IC50 with MCF7 [1] is > 25 µM; in experiment [4] (read-out: IC50), 1.1 µM; in experiment [4] (read-out: pIC50 (converted)), 1 µM; in experiment [5], > 50 µM; with K562 [6], > 25 µM. In addition, the viability at 50 µM with MCF7 [2] was determined as 75.2%; in the experiment with K562 [3], 76.6%; in experiment [7], 63%. For the same molecule, in the experiment on G-361, the “fold change (FC)” value is given as 2.9.

Turning to `Cc1ccc(NC(=O)c2ccc(CN3CCN(C)CC3)cc2)cc1Nc1nccc(-c2cccnc2)n1` [IMATINIB], the IC50 is > 10 µM with MCF7 [1] and 0.73 µM with K562 [6].
